From ChEMBL document CHEMBL4257503, “N-Acetyl-3-aminopyrazoles block the non-canonical NF-kB cascade by selectively inhibiting NIK” (Medchemcomm, 2018)
≈ marks a conversion by molar mass, not a printed value.

Key:
[1] = Kinetic solubility in phosphate buffered saline at pH 7.4 measured after 60 mins; format: physicochemical; details: read-out: Kinetic_solubility
[2] = target: Mitogen-activated protein kinase kinase kinase 14 (Homo sapiens, UniProt Q99558); assay: Inhibition of NIK-induced NFkappaB activation in human EJM cells at 25 uM after 6 hrs by dual luciferase reporter gene assay relative to control; format: cell-based
Procedure, shortened: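 Cells were nucleofected with the pGL4.32 NF-κB-RE firefly luciferase and pGL4.74 TK-Renilla plasmids (3 µg, 10:1 ratio) and cultured for 24 h at 37 °C. Compound (10, 25, 50 or 100 µM) was then added for 6 h. Firefly luminescence was normalised to Renilla from the same sample and expressed as % of vehicle control. Means ± SD of three independent experiments.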

[3] = target: Mitogen-activated protein kinase 14 (Homo sapiens, UniProt Q16539); assay: Inhibition of p38-alpha (unknown origin)
[4] = target: Casein kinase II subunit alpha (Homo sapiens, UniProt P68400); assay: Inhibition of CK2-alpha1 (unknown origin)
[5] = target: Serine/threonine-protein kinase Nek6 (Homo sapiens, UniProt Q9HC98); assay: Inhibition of NEK6 (unknown origin)
[6] = target: T1, Inhibitor of nuclear factor kappa-B kinase subunit alpha (Homo sapiens, UniProt O15111); assay: Inhibition of recombinant full length human His-tagged IKKalpha expressed in baculovirus expression system using ERLLDDRHDSGLDSMKDEE peptide as substrate measured after 60 mins by ADP-Glo kinase assay
T1 sequence (O15111 whole entry): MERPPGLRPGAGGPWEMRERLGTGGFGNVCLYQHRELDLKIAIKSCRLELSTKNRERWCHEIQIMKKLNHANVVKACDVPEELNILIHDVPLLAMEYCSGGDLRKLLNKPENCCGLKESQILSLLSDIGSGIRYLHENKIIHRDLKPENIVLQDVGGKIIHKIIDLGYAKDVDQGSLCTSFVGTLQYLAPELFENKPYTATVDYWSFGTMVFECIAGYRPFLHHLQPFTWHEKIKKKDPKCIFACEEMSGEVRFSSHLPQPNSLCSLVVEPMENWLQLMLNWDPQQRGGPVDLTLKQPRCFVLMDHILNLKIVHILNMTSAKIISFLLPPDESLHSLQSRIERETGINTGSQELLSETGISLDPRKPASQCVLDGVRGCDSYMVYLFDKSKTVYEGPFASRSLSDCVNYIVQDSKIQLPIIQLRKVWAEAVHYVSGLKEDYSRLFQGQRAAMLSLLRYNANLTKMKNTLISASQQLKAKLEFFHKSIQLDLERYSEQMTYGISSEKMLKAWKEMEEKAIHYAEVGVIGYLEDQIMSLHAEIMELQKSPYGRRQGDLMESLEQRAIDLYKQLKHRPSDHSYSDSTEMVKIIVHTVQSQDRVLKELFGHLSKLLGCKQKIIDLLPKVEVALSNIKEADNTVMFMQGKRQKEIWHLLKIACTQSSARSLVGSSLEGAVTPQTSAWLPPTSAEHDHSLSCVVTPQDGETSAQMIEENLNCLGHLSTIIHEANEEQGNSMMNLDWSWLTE
Procedure, shortened: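 Recombinant human IKKα, peptide substrate 100 µM, enzyme 8 ng/µL, ATP 1 µM in Tris-HCl pH 7.5 buffer with MgCl2, MnCl2, DTT, Na3VO4, BSA; 25°C, 60 min; ADP-Glo luminescence. Ten concentrations 0.005–100 µM; IC50 by nonlinear regression; means ± SD of three independent experiments.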

[7] = Cytotoxicity against human EJM cells assessed as cell viability at 25 uM after 6 hrs by CellTiter Glo luminescent assay relative to control; format: cell-based; details: read-out: Activity
Procedure, shortened: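 Cells seeded at 5 x 10^3 per well and exposed for 6 h to the compound (10, 25, 50 or 100 µM) or to DMSO vehicle. Viability was read as intracellular ATP by CellTiter Glo luminescence.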

[8] = target: Cyclin-dependent kinase 1/cyclin B1 (Homo sapiens, UniProt P06493); assay: Inhibition of CDK1/Cyclin B1 (unknown origin); format: protein-complex assay
[9] = target: Platelet-derived growth factor receptor alpha (Homo sapiens, UniProt P16234); assay: Inhibition of wild-type PDGFR-alpha (unknown origin)
Platelet-derived growth factor receptor alpha, sequence (P16234 whole entry): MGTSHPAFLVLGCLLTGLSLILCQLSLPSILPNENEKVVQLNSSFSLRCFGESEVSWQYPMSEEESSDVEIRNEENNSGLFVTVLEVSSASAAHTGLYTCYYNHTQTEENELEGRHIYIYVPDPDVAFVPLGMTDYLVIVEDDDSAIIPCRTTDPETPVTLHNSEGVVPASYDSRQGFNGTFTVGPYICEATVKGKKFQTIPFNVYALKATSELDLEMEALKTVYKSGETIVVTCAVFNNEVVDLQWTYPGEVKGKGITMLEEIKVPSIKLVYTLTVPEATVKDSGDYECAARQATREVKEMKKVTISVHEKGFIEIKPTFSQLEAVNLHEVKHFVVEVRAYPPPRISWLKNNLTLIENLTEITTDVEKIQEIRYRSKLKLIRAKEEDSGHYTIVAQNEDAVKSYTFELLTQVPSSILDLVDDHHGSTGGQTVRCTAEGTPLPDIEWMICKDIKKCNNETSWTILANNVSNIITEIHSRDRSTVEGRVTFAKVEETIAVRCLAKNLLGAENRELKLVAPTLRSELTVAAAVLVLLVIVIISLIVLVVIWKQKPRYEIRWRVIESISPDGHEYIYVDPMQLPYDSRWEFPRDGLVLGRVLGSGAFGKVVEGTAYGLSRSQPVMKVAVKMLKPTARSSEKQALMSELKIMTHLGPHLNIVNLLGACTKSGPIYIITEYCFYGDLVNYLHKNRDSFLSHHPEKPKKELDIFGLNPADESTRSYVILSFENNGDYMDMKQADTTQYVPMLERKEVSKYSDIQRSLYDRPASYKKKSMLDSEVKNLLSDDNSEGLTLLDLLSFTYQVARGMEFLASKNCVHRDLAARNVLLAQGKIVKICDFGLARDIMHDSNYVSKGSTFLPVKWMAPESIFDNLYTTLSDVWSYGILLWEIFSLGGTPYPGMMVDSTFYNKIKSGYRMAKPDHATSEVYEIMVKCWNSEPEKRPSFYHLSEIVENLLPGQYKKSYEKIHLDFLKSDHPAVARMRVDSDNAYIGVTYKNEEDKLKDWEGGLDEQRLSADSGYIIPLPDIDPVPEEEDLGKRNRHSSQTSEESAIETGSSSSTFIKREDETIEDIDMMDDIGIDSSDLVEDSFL

Mitogen-activated protein kinase kinase kinase 14, sequence (Q99558 whole entry, looked up): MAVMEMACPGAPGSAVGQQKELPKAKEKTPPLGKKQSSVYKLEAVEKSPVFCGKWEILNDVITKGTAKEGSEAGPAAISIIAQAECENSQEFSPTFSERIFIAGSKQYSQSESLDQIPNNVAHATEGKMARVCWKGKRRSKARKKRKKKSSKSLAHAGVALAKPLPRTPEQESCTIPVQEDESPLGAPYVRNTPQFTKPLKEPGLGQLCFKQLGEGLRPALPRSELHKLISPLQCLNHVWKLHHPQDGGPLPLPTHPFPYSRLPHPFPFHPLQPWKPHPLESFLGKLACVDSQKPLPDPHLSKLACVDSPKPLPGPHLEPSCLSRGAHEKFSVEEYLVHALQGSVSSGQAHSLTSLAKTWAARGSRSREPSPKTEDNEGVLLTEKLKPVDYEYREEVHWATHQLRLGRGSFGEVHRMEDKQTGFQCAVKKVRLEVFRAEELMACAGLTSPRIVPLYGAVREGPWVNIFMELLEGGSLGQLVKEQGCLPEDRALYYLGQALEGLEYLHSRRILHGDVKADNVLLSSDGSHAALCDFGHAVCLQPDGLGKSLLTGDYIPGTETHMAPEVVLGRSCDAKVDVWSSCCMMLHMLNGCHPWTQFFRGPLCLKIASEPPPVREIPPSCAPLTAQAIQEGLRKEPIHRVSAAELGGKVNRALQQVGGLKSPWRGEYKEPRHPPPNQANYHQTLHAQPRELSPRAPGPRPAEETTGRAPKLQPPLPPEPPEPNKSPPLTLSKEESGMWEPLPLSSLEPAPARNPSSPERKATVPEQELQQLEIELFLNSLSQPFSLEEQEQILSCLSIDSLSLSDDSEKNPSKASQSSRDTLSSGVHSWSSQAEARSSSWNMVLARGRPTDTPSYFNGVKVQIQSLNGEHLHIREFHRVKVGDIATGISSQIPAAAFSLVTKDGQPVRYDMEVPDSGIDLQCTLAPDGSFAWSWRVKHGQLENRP
Serine/threonine-protein kinase Nek6, sequence (Q9HC98 whole entry): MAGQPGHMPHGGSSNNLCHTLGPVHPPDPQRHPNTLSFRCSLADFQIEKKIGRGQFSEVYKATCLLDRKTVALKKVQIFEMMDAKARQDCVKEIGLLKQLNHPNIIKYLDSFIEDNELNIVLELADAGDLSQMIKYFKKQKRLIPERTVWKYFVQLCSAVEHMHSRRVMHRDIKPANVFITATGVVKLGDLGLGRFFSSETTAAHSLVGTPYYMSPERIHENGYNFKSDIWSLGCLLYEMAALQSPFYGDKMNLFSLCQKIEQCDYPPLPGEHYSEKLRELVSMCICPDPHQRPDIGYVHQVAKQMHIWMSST
Casein kinase II subunit alpha, sequence (P68400 whole entry): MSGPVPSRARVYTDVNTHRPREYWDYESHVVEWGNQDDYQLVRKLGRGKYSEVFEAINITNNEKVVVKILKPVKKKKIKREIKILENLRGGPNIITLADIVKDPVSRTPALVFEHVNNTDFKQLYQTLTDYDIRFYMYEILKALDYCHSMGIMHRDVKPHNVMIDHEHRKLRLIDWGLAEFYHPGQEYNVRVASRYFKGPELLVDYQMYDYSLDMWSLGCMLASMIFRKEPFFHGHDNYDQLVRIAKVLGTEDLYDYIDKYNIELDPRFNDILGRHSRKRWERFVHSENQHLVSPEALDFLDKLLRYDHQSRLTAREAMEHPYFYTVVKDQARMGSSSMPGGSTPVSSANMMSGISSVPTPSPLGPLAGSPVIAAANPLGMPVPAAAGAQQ
Mitogen-activated protein kinase 14, sequence (Q16539 whole entry): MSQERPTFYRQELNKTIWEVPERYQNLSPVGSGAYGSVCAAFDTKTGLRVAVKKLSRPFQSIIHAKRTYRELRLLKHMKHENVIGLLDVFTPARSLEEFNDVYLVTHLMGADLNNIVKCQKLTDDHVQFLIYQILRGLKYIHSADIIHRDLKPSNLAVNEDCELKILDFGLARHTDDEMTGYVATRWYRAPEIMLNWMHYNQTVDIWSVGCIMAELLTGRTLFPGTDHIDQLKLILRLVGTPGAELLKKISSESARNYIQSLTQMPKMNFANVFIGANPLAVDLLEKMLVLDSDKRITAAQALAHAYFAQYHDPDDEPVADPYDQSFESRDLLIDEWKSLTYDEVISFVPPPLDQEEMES
Cyclin-dependent kinase 1/cyclin B1, sequence (P06493 whole entry): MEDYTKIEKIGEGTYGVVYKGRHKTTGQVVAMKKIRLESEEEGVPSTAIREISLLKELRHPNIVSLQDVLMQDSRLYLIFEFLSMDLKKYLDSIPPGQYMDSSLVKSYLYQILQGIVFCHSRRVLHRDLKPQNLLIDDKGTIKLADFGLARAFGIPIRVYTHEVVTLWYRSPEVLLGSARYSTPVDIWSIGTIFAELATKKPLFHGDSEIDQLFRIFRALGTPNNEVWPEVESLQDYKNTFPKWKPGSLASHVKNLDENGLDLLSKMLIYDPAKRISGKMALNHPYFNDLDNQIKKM
Cyclin-dependent kinase 1/cyclin B1, sequence (P14635 whole entry, further chain): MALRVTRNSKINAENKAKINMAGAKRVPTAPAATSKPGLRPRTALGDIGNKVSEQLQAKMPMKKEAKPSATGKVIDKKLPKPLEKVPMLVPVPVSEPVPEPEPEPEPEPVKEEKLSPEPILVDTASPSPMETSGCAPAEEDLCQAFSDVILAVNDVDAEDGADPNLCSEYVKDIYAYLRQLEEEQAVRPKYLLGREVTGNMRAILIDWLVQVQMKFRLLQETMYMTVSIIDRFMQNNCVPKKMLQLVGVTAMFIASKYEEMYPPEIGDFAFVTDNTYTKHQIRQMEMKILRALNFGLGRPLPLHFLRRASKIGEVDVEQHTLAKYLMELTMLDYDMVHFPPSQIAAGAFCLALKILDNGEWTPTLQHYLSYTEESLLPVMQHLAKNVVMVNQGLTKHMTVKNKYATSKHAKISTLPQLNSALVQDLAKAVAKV

Compound: CC(=O)n1nc(C)c(-c2ccc(Cl)c(Cl)c2)c1N
- solubility kinetic at 1 h [1]: 12 µM (≈ 3.41 µg/mL)
- inhibition [2]: 83.4%
- IC50 [3]: > 100 µM
- IC50 [4]: > 100 µM
- IC50 [5]: > 100 µM
- IC50 [6]: > 100 µM
- viability at 6 h, 25 µM [7]: ≥ 80%
- IC50 [8]: > 100 µM
- IC50 [9]: > 100 µM
